# From ChEMBL document CHEMBL1154740, “Efficient microwave combinatorial synthesis of novel indolic arylpiperazine derivatives as serotoninergic ligands” (Eur J Med Chem, 2010)
# Tests used:
# [1] = target: T1, Adrenergic receptor alpha-1 (Rattus norvegicus, UniProt P15823+P23944+P43140); experiment: Displacement of [3H]prozosine from alpha1 adrenergic receptor in rat brain cortex by liquid scintillation counting; format: tissue-based
# T1 sequence (P15823 whole entry): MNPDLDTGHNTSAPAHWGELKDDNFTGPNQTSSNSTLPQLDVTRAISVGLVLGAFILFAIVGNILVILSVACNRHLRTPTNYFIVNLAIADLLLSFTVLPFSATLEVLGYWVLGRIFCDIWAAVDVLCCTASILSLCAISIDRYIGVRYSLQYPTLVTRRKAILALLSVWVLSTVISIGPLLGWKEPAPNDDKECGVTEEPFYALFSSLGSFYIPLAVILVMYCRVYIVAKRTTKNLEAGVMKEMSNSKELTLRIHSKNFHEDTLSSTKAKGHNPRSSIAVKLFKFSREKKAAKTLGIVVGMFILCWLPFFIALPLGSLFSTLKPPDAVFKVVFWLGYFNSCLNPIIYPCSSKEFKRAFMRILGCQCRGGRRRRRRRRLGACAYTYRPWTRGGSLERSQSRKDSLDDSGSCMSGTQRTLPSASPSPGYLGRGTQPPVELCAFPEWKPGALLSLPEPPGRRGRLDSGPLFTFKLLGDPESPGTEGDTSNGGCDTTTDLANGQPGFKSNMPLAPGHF
# T1 sequence (P23944 whole entry): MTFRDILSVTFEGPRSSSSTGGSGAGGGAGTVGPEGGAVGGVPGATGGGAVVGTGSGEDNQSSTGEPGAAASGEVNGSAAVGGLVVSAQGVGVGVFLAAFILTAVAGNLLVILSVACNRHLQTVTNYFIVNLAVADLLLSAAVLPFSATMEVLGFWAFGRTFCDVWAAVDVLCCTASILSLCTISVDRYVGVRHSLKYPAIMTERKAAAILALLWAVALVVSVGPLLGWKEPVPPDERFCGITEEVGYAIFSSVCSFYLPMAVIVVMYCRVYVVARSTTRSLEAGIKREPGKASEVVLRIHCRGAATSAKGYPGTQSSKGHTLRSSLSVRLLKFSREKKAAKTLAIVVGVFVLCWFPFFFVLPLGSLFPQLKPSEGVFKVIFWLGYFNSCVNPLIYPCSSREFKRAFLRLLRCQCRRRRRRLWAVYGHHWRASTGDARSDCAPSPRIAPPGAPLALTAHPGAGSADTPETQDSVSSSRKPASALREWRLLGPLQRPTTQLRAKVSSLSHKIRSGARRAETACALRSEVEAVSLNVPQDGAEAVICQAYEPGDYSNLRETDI
# T1 sequence (P43140 whole entry): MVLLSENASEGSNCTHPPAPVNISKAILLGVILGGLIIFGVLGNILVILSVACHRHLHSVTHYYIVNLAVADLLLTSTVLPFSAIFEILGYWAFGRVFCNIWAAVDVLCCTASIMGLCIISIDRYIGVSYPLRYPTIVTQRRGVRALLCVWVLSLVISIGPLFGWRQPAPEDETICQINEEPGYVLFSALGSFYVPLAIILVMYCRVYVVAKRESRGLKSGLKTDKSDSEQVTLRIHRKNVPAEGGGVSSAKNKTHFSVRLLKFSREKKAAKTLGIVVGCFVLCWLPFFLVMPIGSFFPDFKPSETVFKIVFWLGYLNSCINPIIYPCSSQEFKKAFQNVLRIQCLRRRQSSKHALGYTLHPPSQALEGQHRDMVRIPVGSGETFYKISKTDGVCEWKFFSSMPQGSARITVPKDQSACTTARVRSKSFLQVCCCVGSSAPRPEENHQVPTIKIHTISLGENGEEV
# Outline: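 Brain cortex membranes (10 mg fresh tissue) in 50 mM Tris–HCl pH 7.4 at 25 °C. [3H]prazosin at 0.4 nM final, incubated 30 min at 25 °C, GF/B filtration. Nonspecific binding with […]. Ki from IC50 via Cheng–Prusoff.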
# [2] = target: 5-hydroxytryptamine receptor 2A (Rattus norvegicus, UniProt P14842); experiment: Displacement of [3H]ketanserin from 5HT2A in Sprague-Dawley rat brain cortex by liquid scintillation counting
# Outline: (§1)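 Frontal cortex of male Sprague–Dawley rats (180–220 g), in 50 mM Tris-HCl, 0.5 mM EDTA, 10 mM MgCl2, pH 7.4, plus 0.1% ascorbate and pargyline. Triplicate 2.0 mL assays: 5-HT2A with 5 mg tissue and 0.4 nM [3H]ketanserin; 5-HT2C with 10 mg tissue and 1 nM [3H]mesulergine. 15 min at 37 °C, PEI-soaked filters. IC50 from six concentrations converted to Ki (Cheng–Prusoff).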
# [3] = target: D(1A) dopamine receptor (Rattus norvegicus, UniProt P18901); experiment: Displacement of [3H]SCH23390 from dopamine D1 in rat striatum by liquid scintillation counting
# Outline: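 Rat corpora striata membranes in 50 mM Tris–HCl with 120 mM NaCl, 5 mM KCl, 2 mM CaCl2, 1 mM MgCl2, 0.1% ascorbic acid, pargyline, pH 7.1 at 37 °C; 3 mg fresh tissue per tube. [3H]SCH-23390 at 0.4 nM final, 15 min at 37 °C, GF/B filtration. Nonspecific binding defined with piflutixol. Ki from IC50 via Cheng–Prusoff.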
# [4] = target: D(2) dopamine receptor (Rattus norvegicus, UniProt P61169); experiment: Displacement of [3H]spiperone from dopamine D2 in rat striatum by liquid scintillation counting
# Outline: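 Striatal membranes (3 mg fresh tissue) in Tris–HCl with NaCl, KCl, CaCl2, MgCl2, ascorbic acid and pargyline, pH 7.1 at 37 °C. Incubated with [3H]spiperone at 0.4 nM final for 15 min at 37 °C, then filtered on GF/B. Nonspecific binding defined with (+)-butaclamol. IC50 converted to Ki by Cheng–Prusoff.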
# [5] = target: T2, Adrenergic receptor alpha-2 (Rattus norvegicus, UniProt P22086+P19328+P22909); experiment: Displacement of [3H]yohimbine from alpha2 adrenergic receptor in rat brain cortex by liquid scintillation counting; format: tissue-based
# T2 sequence (P22086 whole entry): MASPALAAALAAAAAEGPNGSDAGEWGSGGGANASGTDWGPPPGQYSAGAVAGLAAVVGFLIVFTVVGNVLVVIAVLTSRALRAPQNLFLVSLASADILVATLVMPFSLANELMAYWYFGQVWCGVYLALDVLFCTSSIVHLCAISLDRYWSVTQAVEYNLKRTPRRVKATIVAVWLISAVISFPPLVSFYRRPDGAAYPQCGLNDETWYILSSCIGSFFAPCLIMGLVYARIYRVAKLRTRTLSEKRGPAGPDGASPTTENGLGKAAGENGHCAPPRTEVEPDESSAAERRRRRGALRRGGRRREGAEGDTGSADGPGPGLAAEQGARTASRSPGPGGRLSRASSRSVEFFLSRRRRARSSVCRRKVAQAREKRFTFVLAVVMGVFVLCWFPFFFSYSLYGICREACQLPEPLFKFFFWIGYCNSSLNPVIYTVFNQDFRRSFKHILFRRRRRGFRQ
# T2 sequence (P19328 whole entry): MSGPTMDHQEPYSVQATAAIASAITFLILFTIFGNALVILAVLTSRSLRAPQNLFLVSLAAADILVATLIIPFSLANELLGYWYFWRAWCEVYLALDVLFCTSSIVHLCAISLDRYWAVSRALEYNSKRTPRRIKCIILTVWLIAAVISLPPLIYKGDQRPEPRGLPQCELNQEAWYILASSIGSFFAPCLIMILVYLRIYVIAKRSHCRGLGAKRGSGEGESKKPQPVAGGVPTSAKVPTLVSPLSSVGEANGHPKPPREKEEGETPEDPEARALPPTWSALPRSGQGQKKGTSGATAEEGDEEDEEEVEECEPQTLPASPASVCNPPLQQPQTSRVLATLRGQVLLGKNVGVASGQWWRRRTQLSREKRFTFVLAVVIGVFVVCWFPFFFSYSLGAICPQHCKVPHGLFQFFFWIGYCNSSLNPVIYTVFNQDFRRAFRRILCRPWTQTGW
# T2 sequence (P22909 whole entry): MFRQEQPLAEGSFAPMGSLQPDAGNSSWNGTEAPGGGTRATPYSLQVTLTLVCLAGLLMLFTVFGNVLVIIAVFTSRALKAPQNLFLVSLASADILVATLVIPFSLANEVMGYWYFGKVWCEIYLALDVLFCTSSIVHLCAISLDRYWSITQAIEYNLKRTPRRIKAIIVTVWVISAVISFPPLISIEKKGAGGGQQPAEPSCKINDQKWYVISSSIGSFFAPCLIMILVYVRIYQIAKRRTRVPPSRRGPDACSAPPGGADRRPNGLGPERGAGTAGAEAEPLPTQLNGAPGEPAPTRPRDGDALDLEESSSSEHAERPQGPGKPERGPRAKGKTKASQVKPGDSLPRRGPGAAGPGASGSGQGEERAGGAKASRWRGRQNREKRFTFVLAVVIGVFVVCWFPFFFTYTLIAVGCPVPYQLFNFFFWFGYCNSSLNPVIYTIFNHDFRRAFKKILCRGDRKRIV
# Outline: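 Cortical membranes prepared in 5 mM Tris–HCl/5 mM EDTA pH 7.3, washed three times; 10 mg fresh tissue per tube. [3H]yohimbine at 1 nM final, 30 min at 25 °C, GF/B filtration, washed with Tris–HCl/EDTA pH 7.5. Nonspecific binding defined with […]. IC50 converted to Ki by Cheng–Prusoff.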
# [6] = target: T3, 5-hydroxytryptamine receptor 2C (Rattus norvegicus, UniProt P08909); experiment: Displacement of [3H]mesulergine from 5HT2C in Sprague-Dawley rat brain cortex by liquid scintillation counting; outline: as §1
# T3 sequence (P08909 whole entry): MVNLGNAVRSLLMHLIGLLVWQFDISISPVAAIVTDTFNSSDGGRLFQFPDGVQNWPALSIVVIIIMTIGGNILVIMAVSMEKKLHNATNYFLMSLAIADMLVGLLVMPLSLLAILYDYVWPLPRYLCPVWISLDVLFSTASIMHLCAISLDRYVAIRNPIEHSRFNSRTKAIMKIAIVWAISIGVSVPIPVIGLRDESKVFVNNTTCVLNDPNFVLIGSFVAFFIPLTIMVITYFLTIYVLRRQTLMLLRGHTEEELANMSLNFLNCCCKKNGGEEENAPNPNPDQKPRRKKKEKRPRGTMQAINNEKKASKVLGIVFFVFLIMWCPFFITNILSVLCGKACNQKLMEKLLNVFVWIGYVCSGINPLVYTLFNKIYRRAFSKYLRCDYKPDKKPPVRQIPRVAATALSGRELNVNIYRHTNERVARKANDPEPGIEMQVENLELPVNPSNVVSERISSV
# [7] = target: T4, 5-hydroxytryptamine receptor 1A (Rattus norvegicus, UniProt P19327); experiment: Displacement of [3H]8OH-DPAT from 5HT1A in Sprague-Dawley rat brain cortex by liquid scintillation counting
# T4 sequence (P19327 whole entry): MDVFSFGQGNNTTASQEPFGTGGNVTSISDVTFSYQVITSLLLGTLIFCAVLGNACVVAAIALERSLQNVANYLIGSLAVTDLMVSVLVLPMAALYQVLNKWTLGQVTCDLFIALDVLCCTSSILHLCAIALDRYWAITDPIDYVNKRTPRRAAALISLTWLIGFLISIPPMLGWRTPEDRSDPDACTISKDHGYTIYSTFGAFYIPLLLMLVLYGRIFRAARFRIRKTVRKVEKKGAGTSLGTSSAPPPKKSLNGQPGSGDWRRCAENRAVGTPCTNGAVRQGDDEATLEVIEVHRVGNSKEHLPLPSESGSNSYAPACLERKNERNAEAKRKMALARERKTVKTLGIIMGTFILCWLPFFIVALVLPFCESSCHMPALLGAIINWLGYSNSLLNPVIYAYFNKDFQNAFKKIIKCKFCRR
# Outline: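 Male Sprague–Dawley rat (180–220 g) cerebral cortex membranes, washed and preincubated 10 min at 37 °C, in Tris–HCl pH 7.7 with pargyline, 4 mM CaCl2, 0.1% ascorbate. [3H]-8-OH-DPAT at 0.1 nM final, 30 min at 37 °C, GF/B filtration. Nonspecific binding defined with 5-HT. Six concentrations in triplicate; IC50 converted to Ki by Cheng–Prusoff using Scatchard KD.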
# Chain of D(1A) dopamine receptor (P18901 whole entry): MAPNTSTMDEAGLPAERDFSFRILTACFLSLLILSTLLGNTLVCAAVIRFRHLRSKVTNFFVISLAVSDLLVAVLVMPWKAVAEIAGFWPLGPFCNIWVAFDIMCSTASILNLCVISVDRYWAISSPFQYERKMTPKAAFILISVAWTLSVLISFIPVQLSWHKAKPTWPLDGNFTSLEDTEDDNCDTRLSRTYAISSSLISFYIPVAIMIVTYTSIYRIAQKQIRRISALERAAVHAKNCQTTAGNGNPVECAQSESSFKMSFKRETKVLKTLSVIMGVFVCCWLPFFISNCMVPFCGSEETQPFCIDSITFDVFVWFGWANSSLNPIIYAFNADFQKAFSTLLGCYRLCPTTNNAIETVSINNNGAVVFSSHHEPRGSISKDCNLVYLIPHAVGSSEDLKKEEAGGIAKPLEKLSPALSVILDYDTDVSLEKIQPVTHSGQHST
# Chain of 5-hydroxytryptamine receptor 2A (P14842 whole entry): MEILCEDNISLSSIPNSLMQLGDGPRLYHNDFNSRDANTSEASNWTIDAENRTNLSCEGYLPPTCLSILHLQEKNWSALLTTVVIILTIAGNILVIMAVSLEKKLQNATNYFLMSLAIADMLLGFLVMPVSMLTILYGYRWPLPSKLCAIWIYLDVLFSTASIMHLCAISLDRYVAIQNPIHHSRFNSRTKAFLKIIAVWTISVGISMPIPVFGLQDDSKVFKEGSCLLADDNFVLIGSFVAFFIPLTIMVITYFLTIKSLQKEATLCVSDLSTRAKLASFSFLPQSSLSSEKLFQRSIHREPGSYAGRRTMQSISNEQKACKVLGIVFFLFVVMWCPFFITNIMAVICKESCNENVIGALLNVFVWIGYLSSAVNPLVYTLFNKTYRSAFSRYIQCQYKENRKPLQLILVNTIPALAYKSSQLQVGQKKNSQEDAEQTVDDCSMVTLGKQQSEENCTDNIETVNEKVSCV
# Chain of D(2) dopamine receptor (P61169 whole entry): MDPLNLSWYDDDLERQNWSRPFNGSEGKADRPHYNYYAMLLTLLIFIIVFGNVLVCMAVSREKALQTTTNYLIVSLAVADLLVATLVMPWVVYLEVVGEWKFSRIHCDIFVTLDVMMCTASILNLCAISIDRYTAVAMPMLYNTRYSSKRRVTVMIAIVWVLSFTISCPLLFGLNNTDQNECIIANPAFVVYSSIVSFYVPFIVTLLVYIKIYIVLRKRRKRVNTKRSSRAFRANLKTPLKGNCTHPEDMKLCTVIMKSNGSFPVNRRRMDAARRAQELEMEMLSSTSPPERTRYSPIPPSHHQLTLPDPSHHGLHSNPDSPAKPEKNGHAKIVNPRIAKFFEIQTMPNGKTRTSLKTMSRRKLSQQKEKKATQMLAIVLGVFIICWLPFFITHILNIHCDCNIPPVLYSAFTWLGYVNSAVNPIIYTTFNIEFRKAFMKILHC
SMILES,Ki ([2]; read-out: Ki),Ki ([6]; read-out: Ki),Ki ([7]; read-out: Ki),further results
CCOC(=O)c1cc2cc(OCCCN3CCN(c4ccc(OC)cc4)CC3)ccc2[nH]1,10 µM,0.0504 µM,10 µM,Ki [1]: 0.514 µM; Ki [3]: Not Active; Ki [4]: Not Active; Ki [5]: 6.48 µM
CCOC(=O)c1cc2cc(OCCCN3CCN(Cc4ccc5c(c4)OCO5)CC3)ccc2[nH]1,0.0261 µM,0.0436 µM,10 µM,Ki [1]: 0.338 µM; Ki ([3]; read-out: Ki): 10 µM; Ki [4]: Not Active; Ki [5]: 0.231 µM
CCOC(=O)c1cc2cc(OCCCN3CCN(c4ccccn4)CC3)ccc2[nH]1,0.344 µM,0.104 µM,,Ki [7]: Not Active
CCOC(=O)c1cc2cc(OCCCN3CCN(C(=O)c4ccco4)CC3)ccc2[nH]1,0.452 µM,0.309 µM,,Ki [7]: Not Active
CCOC(=O)c1cc2cc(OCCCN3CCN(c4ccc(Cl)c(Cl)c4)CC3)ccc2[nH]1,,10 µM,10 µM,Ki [2]: Not Active
CCOC(=O)c1cc2cc(OCCCN3CCN(c4ccccc4C)CC3)ccc2[nH]1,,,,Ki [2]: Not Active; Ki [6]: Not Active
CCOC(=O)c1cc2cc(OCCCN3CCN(c4ccc(Cl)cc4)CC3)ccc2[nH]1,,0.0451 µM,0.014 µM,
CCOC(=O)c1cc2cc(OCCCN3CCN(c4cccc(Cl)c4)CC3)ccc2[nH]1,,0.00128 µM,0.039 µM,Ki [1]: 0.0329 µM; Ki ([3]; read-out: Ki): 1.07 µM; Ki [4]: Not Active; Ki [5]: 1.35 µM
CCOC(=O)c1cc2cc(OCCCN3CCN(c4ccc([N+](=O)[O-])cc4)CC3)ccc2[nH]1,10 µM,0.247 µM,,Ki [7]: Not Active
CCOC(=O)c1cc2cc(OCCCN3CCN(c4ccccc4Cl)CC3)ccc2[nH]1,0.537 µM,0.0397 µM,10 µM,
CCOC(=O)c1cc2cc(OCCCN3CCN(c4ccccc4C#N)CC3)ccc2[nH]1,,,,Ki [2]: Not Active; Ki [6]: Not Active
CCOC(=O)c1cc2cc(OCCCN3CCN(c4cccc(C(F)(F)F)c4)CC3)ccc2[nH]1,3.61 µM,,0.0358 µM,Ki [6]: Not Active
